# Residue numbers refer to the chain shown, from its start. Names and notes keep the numbering of the source.
# B1: WT: full-length wild type RSK1 (1–735) (protein)
# chain: MPLAQLKEPWPLMELVPLDPENGQTSGEEAGLQPSKDEGVLKEISITHHVKAGSEKADPSHFELLKVLGQGSFGKVFLVRKVTRPDSGHLYAMKVLKKATLKVRDRVRTKMERDILADVNHPFVVKLHYAFQTEGKLYLILDFLRGGDLFTRLSKEVMFTEEDVKFYLAELALGLDHLHSLGIIYRDLKPENILLDEEGHIKLTDFGLSKEAIDHEKKAYSFCGTVEYMAPEVVNRQGHSHSADWWSYGVLMFEMLTGSLPFQGKDRKETMTLILKAKLGMPQFLSTEAQSLLRALFKRNPANRLGSGPDGAEEIKRHVFYSTIDWNKLYRREIKPPFKPAVAQPDDTFYFDTEFTSRTPKDSPGIPPSAGAHQLFRGFSFVATGLMEDDGKPRAPQAPLHSVVQQLHGKNLVFSDGYVVKETIGVGSYSECKRCVHKATNMEYAVKVIDKSKRDPSEEIEILLRYGQHPNIITLKDVYDDGKHVYLVTELMRGGELLDKILRQKFFSEREASFVLHTIGKTVEYLHSQGVVHRDLKPSNILYVDESGNPECLRICDFGFAKQLRAENGLLMTPCYTANFVAPEVLKRQGYDEGCDIWSLGILLYTMLAGYTPFANGPSDTPEEILTRIGSGKFTLSGGNWNTVSETAKDLVSKMLHVDPHQRLTAKQVLQHPWVTQKDKLPQSQLSHQDLQLVKGAMAATYSALNSSKPTPQLKPIESSILAQRRVRKLPSTTL
# modifications: left off: SmBiT, N-terminal, kept
# B2: L714E: RSK1 mutant; eliminates the interaction between ERK and RSK (protein)
# chain: B1 chain with L714E
# modifications: left off: SmBiT, N-terminal, kept
# B3: ΔC1: RSK1 with the last C-terminal residue truncated (1–734), no functional PBM (protein)
# chain: MPLAQLKEPWPLMELVPLDPENGQTSGEEAGLQPSKDEGVLKEISITHHVKAGSEKADPSHFELLKVLGQGSFGKVFLVRKVTRPDSGHLYAMKVLKKATLKVRDRVRTKMERDILADVNHPFVVKLHYAFQTEGKLYLILDFLRGGDLFTRLSKEVMFTEEDVKFYLAELALGLDHLHSLGIIYRDLKPENILLDEEGHIKLTDFGLSKEAIDHEKKAYSFCGTVEYMAPEVVNRQGHSHSADWWSYGVLMFEMLTGSLPFQGKDRKETMTLILKAKLGMPQFLSTEAQSLLRALFKRNPANRLGSGPDGAEEIKRHVFYSTIDWNKLYRREIKPPFKPAVAQPDDTFYFDTEFTSRTPKDSPGIPPSAGAHQLFRGFSFVATGLMEDDGKPRAPQAPLHSVVQQLHGKNLVFSDGYVVKETIGVGSYSECKRCVHKATNMEYAVKVIDKSKRDPSEEIEILLRYGQHPNIITLKDVYDDGKHVYLVTELMRGGELLDKILRQKFFSEREASFVLHTIGKTVEYLHSQGVVHRDLKPSNILYVDESGNPECLRICDFGFAKQLRAENGLLMTPCYTANFVAPEVLKRQGYDEGCDIWSLGILLYTMLAGYTPFANGPSDTPEEILTRIGSGKFTLSGGNWNTVSETAKDLVSKMLHVDPHQRLTAKQVLQHPWVTQKDKLPQSQLSHQDLQLVKGAMAATYSALNSSKPTPQLKPIESSILAQRRVRKLPSTT
# modifications: left off: SmBiT, N-terminal, kept
# Tests used:
# SYNJ2BP = test: NanoBiT protein-protein interaction assay; format: cell-based, human; settings: full-length proteins, serum-starved HEK293T, n=6, vs WT RSK1
# Procedure, shortened: (§1)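 Full-length RSK1 (N-terminal SmBiT) is paired with an N-terminal LgBiT fusion of the partner: ARHGEF12 isoform 2, GOPC isoform 2, PARD3B 1–913, or SYNJ2BP. Sensors are transiently co-expressed in HEK293T cells, which are serum-starved for 20 h from 4 h post-transfection and assayed with Nano-Glo at 24 h. Steady-state signal is referenced to the wild-type pair. For the EGF response (20 ng/ml, 60 min), signal is normalized to initial luminescence and to unstimulated furimazine decay. At least 6 replicates.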
# GOPC = test: NanoBiT protein-protein interaction assay; format: cell-based, human; settings: full-length proteins, serum-starved HEK293T, n=6, vs WT RSK1
# Procedure, shortened: as §1
# PARD3B = test: NanoBiT protein-protein interaction assay; format: cell-based, human; settings: PARD3B 1–913, serum-starved HEK293T, n=6, vs WT RSK1
# Procedure, shortened: as §1
# ARHGEF12 = test: NanoBiT protein-protein interaction assay; format: cell-based, human; settings: full-length proteins, serum-starved HEK293T, n=6, vs WT RSK1
# Procedure, shortened: as §1
# RhoA = test: G-LISA RhoA activation assay; format: cell-based; settings: RSK1/2 knockout HEK293T, n=4; for serum-stimulated RhoA activity: serum-starved, 20% serum 5 min
# MAGI1 = test: NanoBiT protein-protein interaction assay; format: cell-based, human; settings: full-length proteins, serum-starved HEK293T, n=6, vs WT RSK1
# Procedure, shortened: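 Full-length RSK1 (N-terminal SmBiT) is co-expressed with full-length MAGI1–LgBiT in HEK293T cells by FuGene HD transfection, then serum-starved for 20 h in CO2-independent medium. Cells are read with Nano-Glo 24 h post-transfection. Steady-state luminescence of mutant sensors is referenced to the wild-type pair. For the 20 ng/ml EGF response, signal is followed for 60 min and normalized to initial luminescence and to furimazine decay in unstimulated cells. At least 6 biological replicates.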
molecule,measurement,setting,value
B1,steady-state luminescence of interaction sensor,SYNJ2BP,high luminescence signals
same,steady-state luminescence of interaction sensor,GOPC,high luminescence signals
same,steady-state luminescence of interaction sensor,PARD3B,high luminescence signals
same,steady-state luminescence of interaction sensor,ARHGEF12,high luminescence signals
same,serum-stimulated RhoA activity,RhoA,increased RhoA activity
same,basal RhoA activity,RhoA; transfected,increased level of basal RhoA activity
same,steady-state luminescence of interaction sensor,MAGI1,high luminescence signals
B2,steady-state luminescence of interaction sensor,SYNJ2BP,decreased the luminescence outputs
same,steady-state luminescence of interaction sensor,PARD3B,decreased the luminescence outputs
B3,steady-state luminescence of interaction sensor,SYNJ2BP,significantly reduced the luminescent signal
same,steady-state luminescence of interaction sensor,GOPC,significantly reduced the luminescent signal
same,steady-state luminescence of interaction sensor,PARD3B,significantly reduced the luminescent signal
same,steady-state luminescence of interaction sensor,ARHGEF12,significantly reduced the luminescent signal
same,serum-stimulated RhoA activity,RhoA,only minor increment
same,steady-state luminescence of interaction sensor,MAGI1,significantly reduced the luminescent signal
